Our source for the IC50 and RF values is ChEMBL document CHEMBL1141142, “Application of fluorescence microscopy for investigation of cellular distribution of dinuclear platinum anticancer drugs” (J Med Chem, 2005).

pIC50: −log10 of the molar value.

Common to all, as to format: functional
Test [1] can be described thus: Inhibitory concentration required for in vitro cytotoxic activity against human U2-OS osteosarcoma cell line. The gist of the method:
(§1)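 MTT growth inhibition; U2-OS or cisplatin-resistant U2-OS/Pt monolayers in DMEM with 10% fetal calf serum, penicillin/streptomycin; (3-5) × 10³ cells/well, attached overnight; five dilutions (from 1 mg/mL stocks in water or dimethylformamide) added in quadruplicate; 72 h exposure; MTT ~120 min, DMSO dissolution, OD 590 nm; IC50 versus control read graphically.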

The nature of test [2]: Inhibitory concentration required for in vitro cytotoxic activity against human U2-OS osteosarcoma cell line (cisplatin Resistant). The gist of the method:
as §1

The species entered for a further test is Homo sapiens. Description: Relative ratio of IC50 values in both cell lines (U2-OS/Pt)/U2-OS). The gist of the method:
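Ratio of IC50 in U2-OS/Pt over U2-OS, both from the 72 h MTT growth-inhibition assay (quadruplicate wells, five dilutions, OD 590 nm, IC50 derived graphically).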

As for CISPLATIN [listing 1 of 2 here], the pIC50 in test [1] was 5.54; in test [2] it was 5.14. Consider CISPLATIN [listing 2 of 2 here], for which, in the test filed under Homo sapiens, the RF was 2.5.

By pIC50 is commonly meant −log10 of the IC50, conventionally taken in molar units. A lower pIC50 goes with a high IC50.
